These results are taken from ChEMBL document CHEMBL3351316, “Scaffold hopping approach on the route to selective tankyrase inhibitors” (Eur J Med Chem, 2014).

Data set [1] is described as follows: Lipophilicity, log D of the compound at pH 7.4. The class given is physicochemical. The note with it: buffer.
Data set [2] has as its target Protein mono-ADP-ribosyltransferase PARP6 (Homo sapiens) (UniProt Q2NL67). The data set can be described thus: Inhibition of human recombinant PARP6 at 10 uM incubated for 1 hr using NAD+, biotinylated NAD+ and activated DNA by luminescence based assay. Put shortly:
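Recombinant PARP enzyme reactions were run in duplicate for 1 h at rt on histone-coated plates in Tris·HCl pH 8.0 buffer with NAD+, biotinylated NAD+ and activated DNA. Detection used streptavidin-HRP for 30 min at rt, then a chemiluminescent developer. % inhibition = 100 − % activity, scaled between the no-compound (100%) and no-enzyme (0%) signals.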

Sequence of Protein mono-ADP-ribosyltransferase PARP6 (Homo sapiens) (Q2NL67 whole entry): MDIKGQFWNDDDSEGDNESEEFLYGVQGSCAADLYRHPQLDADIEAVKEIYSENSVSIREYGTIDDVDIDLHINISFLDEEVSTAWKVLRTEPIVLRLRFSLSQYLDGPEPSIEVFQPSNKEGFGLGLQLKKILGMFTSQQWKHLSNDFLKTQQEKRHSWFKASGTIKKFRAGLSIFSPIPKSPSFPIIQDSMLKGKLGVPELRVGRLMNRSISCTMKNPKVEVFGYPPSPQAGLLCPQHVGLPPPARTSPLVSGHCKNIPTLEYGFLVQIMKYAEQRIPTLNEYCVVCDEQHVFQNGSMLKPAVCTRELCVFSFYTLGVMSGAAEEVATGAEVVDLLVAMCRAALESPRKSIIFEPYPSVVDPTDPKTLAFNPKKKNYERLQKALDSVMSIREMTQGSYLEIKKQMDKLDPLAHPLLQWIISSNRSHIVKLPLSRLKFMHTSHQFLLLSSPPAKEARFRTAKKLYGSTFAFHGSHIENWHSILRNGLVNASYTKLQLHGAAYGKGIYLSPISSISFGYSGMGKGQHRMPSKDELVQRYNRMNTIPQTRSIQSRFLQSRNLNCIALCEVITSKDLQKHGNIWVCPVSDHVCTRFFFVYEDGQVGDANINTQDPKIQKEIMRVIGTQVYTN

Turning to `CC(C)(C)c1ccc(-c2nc3c(sc4ccccc43)c(=O)[nH]2)cc1`, the logD in data set [1] is 5.16. The inhibition in data set [2] was 6%.

As usually defined, the logD is the decadic logarithm of the distribution of all forms, ionised or not, between an organic phase and buffer at a given pH. Higher therefore signals higher lipophilicity. A word on the inhibition: it is the relative decrease from the control value, in per cent.
